Measured values as given in ChEMBL document CHEMBL1138230, “Synthesis and SAR comparison of regioisomeric aryl naphthyridines as potent mGlu5 receptor antagonists” (Bioorg Med Chem Lett, 2007).

What follows are molecules tested on Rattus norvegicus (assay: Inhibition of change in hind paw weight distribution in monosodium iodoacetate-induced osteoarthritis rat model at 10 mg/kg, ip after 4 hrs). Conditions: in vivo; call rule not given here.
Format: organism-based
Design: dose 10 mg/kg, route intraperitoneal

`COc1cc(OC)cc(-c2ccc3ccc(C)nc3n2)c1` was tested, and the Activity was “Active”.

The molecules below were run against Metabotropic glutamate receptor 5 (Rattus norvegicus, UniProt P31424) (assay: Antagonist activity at rat mGlu5 receptor expressed in CHO cells assessed as inhibition of quisqualate-stimulated calcium mobilization). Conditions: not given.
Metabotropic glutamate receptor 5, sequence (P31424 whole entry): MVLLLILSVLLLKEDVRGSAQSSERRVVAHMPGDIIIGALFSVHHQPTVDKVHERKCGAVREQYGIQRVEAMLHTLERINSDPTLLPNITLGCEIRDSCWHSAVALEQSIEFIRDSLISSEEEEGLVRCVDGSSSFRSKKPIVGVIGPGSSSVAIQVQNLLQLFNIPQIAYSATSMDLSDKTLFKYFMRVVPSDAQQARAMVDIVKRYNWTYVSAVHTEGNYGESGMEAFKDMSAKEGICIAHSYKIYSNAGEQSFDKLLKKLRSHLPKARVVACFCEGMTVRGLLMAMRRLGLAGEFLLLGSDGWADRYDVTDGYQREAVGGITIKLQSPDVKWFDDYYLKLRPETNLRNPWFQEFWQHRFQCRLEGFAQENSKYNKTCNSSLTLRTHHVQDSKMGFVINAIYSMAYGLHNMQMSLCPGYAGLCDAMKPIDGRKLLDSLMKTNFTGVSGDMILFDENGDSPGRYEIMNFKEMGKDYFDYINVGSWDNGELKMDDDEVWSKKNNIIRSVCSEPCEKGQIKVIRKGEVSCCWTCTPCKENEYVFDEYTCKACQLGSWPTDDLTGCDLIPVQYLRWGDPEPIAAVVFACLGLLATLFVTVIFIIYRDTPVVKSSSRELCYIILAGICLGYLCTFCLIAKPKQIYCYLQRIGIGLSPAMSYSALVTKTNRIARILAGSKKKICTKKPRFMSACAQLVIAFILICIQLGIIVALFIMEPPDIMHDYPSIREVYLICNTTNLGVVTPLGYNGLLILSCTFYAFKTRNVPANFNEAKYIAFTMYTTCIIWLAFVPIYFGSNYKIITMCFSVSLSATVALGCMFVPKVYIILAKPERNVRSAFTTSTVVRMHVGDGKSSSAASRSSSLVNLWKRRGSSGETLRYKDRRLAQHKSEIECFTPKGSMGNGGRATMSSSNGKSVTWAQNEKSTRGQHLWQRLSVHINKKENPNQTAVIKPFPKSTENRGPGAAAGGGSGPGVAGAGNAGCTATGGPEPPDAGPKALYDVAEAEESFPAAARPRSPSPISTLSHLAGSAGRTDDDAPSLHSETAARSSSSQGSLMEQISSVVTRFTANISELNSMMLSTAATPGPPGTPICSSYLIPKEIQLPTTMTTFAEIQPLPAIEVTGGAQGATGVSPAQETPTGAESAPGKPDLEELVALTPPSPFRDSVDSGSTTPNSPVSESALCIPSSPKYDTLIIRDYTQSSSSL
Format: functional, cell-based
Procedure, shortened: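 CHO cells stably expressing rat mGlu5; inhibition of quisqualate-stimulated calcium mobilization read by FLIPR. Values are geometric means of two or more experiments.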

Going from `c1ccc(-c2ccc3cccnc3n2)cc1` to `Cc1cccc(-c2ccc3cccnc3n2)c1`, the IC50 falls from 1840 nM to 225 nM (8.2-fold).

Compared with `N#Cc1cccc(-c2ccc3cccnc3n2)c1`, `Cc1ccc2ccc(-c3cccc(C#N)c3)nc2n1` is 4.2-fold higher in IC50: 115 nM for the first, 480 nM for the second. The first is the more potent here.

First: Cc1ccc(-c2ccc3cccnc3n2)cc1C
Second: Cc1cccc(-c2ccc3ccc(C)nc3n2)c1
The IC50 of the first is 6.2-fold lower: 45 nM for the first, 277 nM for the second.

Compared with `c1ccc(-c2cc3ncccc3cn2)cc1`, `Cc1cccc(-c2cc3ncccc3cn2)c1` is lower in IC50: over 30000 nM for the first, 1270 nM for the second.

Compared with `Cc1cc(C)cc(-c2cnc3cccnc3c2)c1`, `Cc1ccc(-c2cnc3cccnc3c2)cc1C` is lower in IC50: over 30000 nM for the first, 12000 nM for the second. The second is the more potent here.

Compared with `Cc1ccc2ccc(-c3cc(F)cc(F)c3)nc2n1`, `COc1cc(OC)cc(-c2ccc3ccc(C)nc3n2)c1` is 3.5-fold lower in IC50: 181 nM for the first, 51.7 nM for the second.

Compared with `COc1cc(OC)cc(-c2cc3ncccc3cn2)c1`, `COc1cc(C#N)cc(-c2cc3ncccc3cn2)c1` is 89-fold lower in IC50: 6070 nM for the first, 68 nM for the second.

`Cc1cccc(-c2cnc3cccnc3c2)c1` and `N#Cc1cccc(-c2cnc3cccnc3c2)c1` are within 1.5-fold of each other in IC50: 15700 nM for the first, 18600 nM for the second.

Going from `Cc1ccc2cnc(-c3ccccc3)cc2n1` to `Cc1cccc(-c2cc3nc(C)ccc3cn2)c1`, the IC50 falls from over 30000 nM to 676 nM. The second is the more potent here.

Going from `Cc1ccc2ccc(-c3cccc(Br)c3)nc2n1` to `Cc1ccc2ccc(-c3cccc(Cl)c3)nc2n1`, the IC50 rises from 47.9 nM to 177 nM (3.7-fold). The first is the more potent here.

Going from `COc1cccc(-c2cc3nc(C)ccc3cn2)c1` to `COc1cc(OC)cc(-c2cc3nc(C)ccc3cn2)c1`, the IC50 falls from 7900 nM to 345 nM (23-fold). The second is the more potent here.

Going from `COc1cc(C#N)cc(-c2cc3nc(C)ccc3cn2)c1` to `Cc1cc(F)cc(-c2cc3nc(C)ccc3cn2)c1`, the IC50 rises from 6.19 nM to 2930 nM (470-fold). The first is the more potent here.

Going from `Cc1cc(F)cc(-c2cc3ncccc3cn2)c1` to `N#Cc1cc(F)cc(-c2cc3ncccc3cn2)c1`, the IC50 falls from 6570 nM to 1590 nM (4.1-fold). The second is the more potent here.

Compared with `COCOc1cc(C#N)cc(-c2cc3ncccc3cn2)c1`, `COc1cc(C#N)cc(-c2cnc3cccnc3c2)c1` is 8.5-fold lower in IC50: 468 nM for the first, 55 nM for the second.

Going from `COc1cc(OC)cc(-c2ccc3cccnc3n2)c1` to `Cc1ccc2ccc(-c3ccccc3)nc2n1`, the IC50 rises from 67 nM to 664 nM (9.9-fold).

Each molecule was assayed on Rattus norvegicus (assay: Inhibition of change in hind paw weight distribution in monosodium iodoacetate-induced osteoarthritis rat model at 10 mg/kg, ip after 2 hrs). Conditions: in vivo.
Format: organism-based
Design: dose 10 mg/kg, route intraperitoneal

With `COc1cc(OC)cc(-c2ccc3ccc(C)nc3n2)c1` the Activity was “Active”.

The molecules below were run on Rattus norvegicus (assay: Inhibition of change in hind paw weight distribution in monosodium iodoacetate-induced osteoarthritis rat model at 10 mg/kg, ip after 6 hrs). Conditions: in vivo.
Format: organism-based
Design: dose 10 mg/kg, route intraperitoneal

With `COc1cc(OC)cc(-c2ccc3ccc(C)nc3n2)c1` the Activity was “Active”.
